Measured values: ChEMBL document CHEMBL4257549, “Design, synthesis and biological evaluation of benzimidazole-rhodanine conjugates as potent topoisomerase II inhibitors” (Medchemcomm, 2018)
Calls of active or inactive are those of the source. The rule behind the calls is not given here.

Experiments:
[1] = molecular target: T1, DNA topoisomerase 1 (Homo sapiens) (UniProt P11387); assay: Inhibition of topoisomerase 1 (unknown origin)-mediated pBR322 DNA relaxation at 50 uM after 30 mins by agarose gel electrophoresis
T1 sequence (whole entry): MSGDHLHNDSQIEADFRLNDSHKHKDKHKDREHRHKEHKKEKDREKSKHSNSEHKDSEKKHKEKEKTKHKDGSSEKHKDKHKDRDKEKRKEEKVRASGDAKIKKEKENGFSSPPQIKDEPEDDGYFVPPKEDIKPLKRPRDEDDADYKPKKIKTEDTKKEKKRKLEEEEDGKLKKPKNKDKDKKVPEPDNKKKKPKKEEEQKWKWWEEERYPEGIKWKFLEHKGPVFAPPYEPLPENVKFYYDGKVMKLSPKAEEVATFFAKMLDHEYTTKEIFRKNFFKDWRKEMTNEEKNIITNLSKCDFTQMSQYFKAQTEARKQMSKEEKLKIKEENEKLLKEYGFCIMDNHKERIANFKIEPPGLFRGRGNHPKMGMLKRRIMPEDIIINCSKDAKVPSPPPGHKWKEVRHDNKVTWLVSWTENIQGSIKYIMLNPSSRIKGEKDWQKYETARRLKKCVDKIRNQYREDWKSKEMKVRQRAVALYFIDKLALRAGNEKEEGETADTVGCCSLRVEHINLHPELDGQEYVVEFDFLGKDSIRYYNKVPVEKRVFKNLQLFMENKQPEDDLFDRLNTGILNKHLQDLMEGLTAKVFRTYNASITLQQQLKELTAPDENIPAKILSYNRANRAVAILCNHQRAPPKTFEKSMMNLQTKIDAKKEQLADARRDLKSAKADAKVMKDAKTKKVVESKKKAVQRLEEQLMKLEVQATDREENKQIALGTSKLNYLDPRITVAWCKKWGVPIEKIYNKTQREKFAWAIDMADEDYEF
Outline: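 Topo I relaxation of pBR322 with compound at 30 min, 37 °C, camptothecin positive control. Stopped with SDS/bromophenol blue/glycerol dye, run on 1% agarose in TAE for 1.5 h, Ged Red stained, UV visualized.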

[2] = system: A549; assay: Cytotoxicity against human A549 cells after 48 hrs by MTT assay; type: functional, cell-based; conditions: A549, 48 h
Outline: (§1)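 Cells seeded at 5000 per well, left overnight, then exposed to compound at 0–50 μM for 48 h. MTT (20 μL of 2.5 mg mL−1) added for a further 4 h at 37 °C, formazan dissolved in DMSO, absorbance read at 570 nm. Quadruplicate wells, N > 2 determinations, mean IC50 taken as the concentration reducing cell number to 50%.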

[3] = system: PC-3; assay: Cytotoxicity against human PC3 cells after 48 hrs by MTT assay; type: functional, cell-based; conditions: PC-3, 48 h; outline: as §1
[4] = species on record: Homo sapiens; assay: Inhibition of human topoisomerase 2-mediated pBR322 DNA relaxation at 20 uM after 30 mins by agarose gel electrophoresis
[5] = system: Raji; assay: Cytotoxicity against human Raji cells after 48 hrs by MTT assay; type: functional, cell-based; outline: as §1
[6] = system: HeLa; assay: Cytotoxicity against human HeLa cells after 48 hrs by MTT assay; type: functional, cell-based; outline: as §1
[7] = system: HL-60; assay: Cytotoxicity against human HL60 cells after 48 hrs by MTT assay; type: functional, cell-based; conditions: HL-60, 48 h; outline: as §1
[8] = system: MDA-MB-231; assay: Cytotoxicity against human MDA-MB-231 cells after 48 hrs by MTT assay; type: functional, cell-based; conditions: MDA-MB-231, 48 h; outline: as §1
[9] = species on record: Homo sapiens; assay: Inhibition of human topoisomerase 2-mediated pBR322 DNA relaxation at 50 uM after 30 mins by agarose gel electrophoresis
Outline: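 Relaxation of 200 ng supercoiled pBR322 by 1 U Topo II (TopoGEN) in 20 μL buffer: 50 mM Tris-HCl pH 8.0, 150 mM NaCl, 10 mM MgCl2, 2 mM ATP, 0.5 mM DTT, 30 μg/mL BSA. Incubated 30 min at 37 °C, stopped with sarcosyl/glycerol dye. Products run on 1% agarose in TAE (1.5 h, 75 V), Ged Red stained, UV imaged; etoposide positive control.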

[10] = species on record: Homo sapiens; assay: Inhibition of human topoisomerase 2-mediated pBR322 DNA relaxation at 10 uM after 30 mins by agarose gel electrophoresis

Compound	inhibition [1]	IC50 [2] [µM]	IC50 [3] [µM]	inhibition [4]	IC50 [5] [µM]	IC50 [6] [µM]	IC50 [7] [µM]	IC50 [8] [µM]	inhibition [9]	inhibition [10]
O=C(O)CN1C(=O)/C(=C/c2nc3ccccc3n2Cc2ccc([N+](=O)[O-])cc2)SC1=S	inactive	11.4	8.27	inactive	2.51	18.6	5.32	7.76	–	–
O=C(O)CN1C(=O)/C(=C/c2nc3ccccc3n2Cc2ccc(Cl)cc2)SC1=S	inactive	17.5	9.67	Active	11.4	8.72	2.65	5.58	–	–
O=C(O)CN1C(=O)/C(=C/c2nc3ccccc3n2Cc2ccccc2)SC1=S	inactive	8.76	10.8	Active	3.86	22.7	0.96	1.82	Active	–
CCn1c(/C=C2\SC(=S)N(CC(=O)O)C2=O)nc2ccccc21	inactive	9.44	3.25	inactive	5.56	3.52	2.12	1.88	Active	–
O=C(O)CN1C(=O)/C(=C/c2nc3ccccc3n2CC(=O)c2ccc(F)cc2)SC1=S	inactive	12.8	9.87	Active	8.24	14.8	3.96	6.31	–	Active
Cc1ccc(Cn2c(/C=C3\SC(=S)N(CC(=O)O)C3=O)nc3ccc(Cl)cc32)cc1	inactive	9.97	1.52	Active	2.79	11	2.84	3.96	Active	–
O=C(O)CN1C(=O)/C(=C/c2nc3ccccc3n2Cc2ccc(F)cc2F)SC1=S	inactive	12.8	21.7	inactive	8.96	26.1	6.52	11.5	Active	–
O=C(O)CN1C(=O)/C(=C/c2nc3ccccc3n2Cc2ccc(C(F)(F)F)cc2)SC1=S	inactive	25.3	22.9	Active	18.8	21.4	3.56	12.5	–	–
Cc1ccc(C(=O)Cn2c(/C=C3\SC(=S)N(CC(=O)O)C3=O)nc3ccccc32)cc1	inactive	9.46	8.75	Active	12.3	27.4	15.9	16.9	–	–
O=C(O)CCN1C(=O)/C(=C/c2nc3ccccc3n2Cc2ccccc2F)SC1=S	inactive	18.7	28.6	inactive	11.3	26.5	5.72	9.53	–	–
COc1ccc2c(c1)nc(/C=C1\SC(=S)N(CC(=O)O)C1=O)n2Cc1ccccc1F	inactive	18.4	24.7	inactive	11.5	22.5	3.41	16.9	Active	–
COc1ccc2nc(/C=C3\SC(=S)N(CC(=O)O)C3=O)n(Cc3ccc(C)cc3)c2c1	inactive	23.6	16.2	Active	10.8	6.44	1.92	3.77	Active	–
O=C(O)CN1C(=O)/C(=C/c2nc3ccccc3n2CC(=O)c2ccc(Cl)cc2)SC1=S	inactive	9.85	6.45	Active	3.18	27.3	2.43	1.12	–	Active
COc1cc(Cn2c(/C=C3\SC(=S)N(CC(=O)O)C3=O)nc3ccccc32)cc(OC)c1	–	5.17	6.37	Active	2.11	17.7	1.41	1.28	–	Active
O=C(O)CN1C(=O)/C(=C/c2nc3ccccc3n2Cc2ccc(Br)cc2F)SC1=S	inactive	27.3	21.1	inactive	11.4	> 50	6.42	28.4	Active	–
COc1ccc(C(=O)Cn2c(/C=C3\SC(=S)N(CC(=O)O)C3=O)nc3ccccc32)cc1	inactive	5.15	8.75	inactive	6.32	26.7	5.44	12.9	–	–
CC[C@@]1(O)C(=O)OCc2c1cc1n(c2=O)Cc2cc3ccccc3nc2-1 [CAMPTOTHECIN]	–	2.21	18.2	–	3.27	> 50	0.42	16.4	–	–
O=C(O)CN1C(=O)/C(=C/c2nc3ccccc3n2Cc2cccc(F)c2)SC1=S	inactive	23.2	35.7	inactive	13.3	> 50	7.21	22.5	–	–
Cc1ccc(Cn2c(/C=C3\SC(=S)N(CCC(=O)O)C3=O)nc3ccccc32)cc1	inactive	8.74	9.31	inactive	6.68	11.2	4.14	3.79	–	–
N#Cc1ccc(Cn2c(/C=C3\SC(=S)N(CC(=O)O)C3=O)nc3ccccc32)cc1	inactive	26.6	14.4	inactive	9.78	16.3	7.64	11.2	–	–
O=C(O)CN1C(=O)/C(=C/c2nc3ccccc3n2Cc2ccc(F)cc2)SC1=S	inactive	3.57	4.86	Active	1.77	13.9	1.42	2.62	–	–
Cc1ccc(Cn2c(/C=C3\SC(=S)NC3=O)nc3ccccc32)cc1	inactive	5.31	9.78	Active	4.48	25.2	2.66	6.42	–	–
O=C(O)CN1C(=O)/C(=C/c2nc3ccccc3n2Cc2ccc(Br)cc2)SC1=S	inactive	9.12	8.49	Active	1.19	12.9	0.87	8.72	–	–
O=C(O)CN1C(=O)/C(=C/c2nc3cc(F)ccc3n2Cc2ccccc2F)SC1=S	inactive	32.6	> 50	inactive	20.4	> 50	> 50	22.4	Active	–
O=C1NC(=S)S/C1=C\c1nc2ccccc2n1Cc1ccccc1F	inactive	> 50	> 50	Active	25.5	36.1	8.42	21.3	–	–
